Experimental data of several laboratories.
Target: Myosin light chain kinase 2, skeletal/cardiac muscle (MYLK2, Homo sapiens, UniProt Q9H1R3)

| Compound | test | setting | measurement | value |
| --- | --- | --- | --- | --- |
| CC(C)(C)c1cc(C=C(C#N)C#N)cc(Br)c1O | enzyme activity, inhibitor | 0.5 µM | remaining activity | 99.3% |
| Cn1cc(-c2cc(F)cc(N3CCn4c(cc5c4CCCC5)C3=O)c2CO)cc(Nc2ccc(N3CCN(C4COC4)CC3)cn2)c1=O | enzyme activity, inhibitor | 0.1 µM | inhibition | 17% |
| Cn1cncc1[C@@](O)(COc1ccc(C#N)cc1-c1ccc(OC(F)(F)F)cc1)c1ccc(C#N)cc1 | cell-free assay, competition with immobilised ligand | 1 µM | remaining binding | 100% |
| Nc1ncc(-c2nc(N3CCOCC3)nc(N3CCOCC3)n2)c(C(F)F)n1 | binding, competition with immobilised ligand | 10 µM | remaining binding | 92% |
| COc1cc(Nc2ncc(F)c(Nc3ccc4c(n3)NC(=O)C(C)(C)O4)n2)cc(OC)c1OC | binding, competition with immobilised ligand | 10 µM | inhibition | 58% |
| O=c1[nH]c2ccccc2n1C1CCN(Cc2ccc(-c3[nH]c4cc5ncnc5cc4nc3-c3ccccc3)cc2)CC1 | cell-free assay | 0.5 µM | remaining signal | 103% |
| Cc1nn(C)cc1-c1nc2c(N3CCN(Cc4ccc(Cl)cc4)CC3)c(Cl)cnc2[nH]1 | binding, competition with immobilised ligand | 1 µM | remaining binding | 61% |
| Cn1cc(-c2cccc(N3CCc4c(sc5c4CC(C)(C)C5)C3=O)c2CO)cc(Nc2ccncn2)c1=O | enzyme activity, inhibitor | 1 µM | inhibition | 14% |
| COc1ncccc1-c1cnn2ccc(N3CCN(C(=O)OC(C)C)CC3)nc12 | binding, competition with immobilised ligand | 1 µM | remaining binding | 89% |
